Source: ChEMBL document CHEMBL1138034, “Structural studies on bioactive compounds. 40.(1) Synthesis and biological properties of fluoro-, methoxyl-, and amino-substituted 3-phenyl-4H-1-benzopyran-4-ones and a comparison of their antitumor activities with the activities of related 2-phenylbenzothiazoles” (J Med Chem, 2006)
pIC50: −log10 of the molar value. Active and inactive are the calls of the source. No cut-off for these calls is given here.

system: HT-29; experiment: Antiproliferative activity against human HT29 cell line; format: functional
Method in brief: (§1)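 Cells kept in RPMI 1640 with 2 mM L-glutamine and 10% fetal calf serum, 37 °C, 5% CO₂, passaged twice weekly. 5 × 10³ cells/well allowed 24 h to adhere, then exposed 72 h to compound at final 0.1 nM–100 µM (n = 8). MTT read-out: MTT 400 µg/mL for 4 h at 37 °C, formazan dissolved in DMSO/glycine buffer pH 10.5, absorbance 550 nm; GI50 derived.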

Structure (SMILES)	GI50 [µM]
COc1ccc(-c2coc3c(F)c(F)ccc3c2=O)cc1OC	31.7
Nc1ccc(-c2coc3cc(F)ccc3c2=O)cc1	8.6
COc1ccc(-c2coc3c(F)cccc3c2=O)cc1OC	88
COc1ccc(-c2coc3ccccc3c2=O)cc1OC	> 100
COc1cccc(-c2coc3ccccc3c2=O)c1	88
COc1ccc(-c2coc3cc(F)ccc3c2=O)cc1	17.6
Nc1ccc(-c2coc3ccccc3c2=O)cc1	8.1
COc1ccc(-c2coc3cc(F)ccc3c2=O)cc1OC	87
COc1ccc(-c2nc3cc(F)ccc3s2)cc1OC	2.6
COc1ccc(-c2coc3cc(F)c(F)cc3c2=O)cc1OC	22.6

More lines, now with the values ahead:

GI50 [µM]	Structure (SMILES)
6.1	Nc1ccc(-c2coc3ccc(F)cc3c2=O)cc1
7.2	COc1ccc(-c2coc3c(F)cc(F)cc3c2=O)cc1OC
63	Cc1cc(-c2nc3cc(F)ccc3s2)ccc1N
88.2	COc1ccc(-c2coc3ccc(F)cc3c2=O)cc1OC

system: Panel NCI-60 (60 carcinoma cell lines); experiment: Antiproliferative activity against human NCI60 cell line; format: functional

Structure (SMILES)	GI50 [µM]
COc1ccc(-c2coc3c(F)c(F)ccc3c2=O)cc1OC	50
Nc1ccc(-c2coc3cc(F)ccc3c2=O)cc1	50
COc1ccc(-c2coc3ccc(F)cc3c2=O)cc1	50
Nc1ccc(-c2coc3ccc(F)cc3c2=O)cc1	50
O=c1c(-c2ccc3c(c2)OCO3)coc2ccc(F)cc12	50
COc1ccc(-c2coc3c(F)cccc3c2=O)cc1OC	50
COc1ccc(-c2coc3ccccc3c2=O)cc1OC	50
COc1ccc(-c2coc3c(F)cc(F)cc3c2=O)cc1OC	50
O=c1c(-c2ccc(Br)cc2)coc2ccccc12	50
O=c1c(-c2ccc(Cl)cc2)coc2ccccc12	50
O=c1c(-c2cccc([N+](=O)[O-])c2)coc2ccccc12	50
COc1cccc(-c2coc3ccccc3c2=O)c1	50
COc1ccc(-c2coc3cc(F)ccc3c2=O)cc1	50
Nc1ccc(-c2coc3ccccc3c2=O)cc1	50
COc1ccc(-c2coc3cc(F)ccc3c2=O)cc1OC	50
COc1ccc(-c2coc3ccc(F)cc3c2=O)cc1OC	50
COc1ccc(-c2coc3cc(F)c(F)cc3c2=O)cc1OC	50

target: T1, Cytochrome P450 1A1 (Homo sapiens, UniProt P04798); experiment: Inhibition of CYP1A1 by EROD assay; format: ADME
T1 sequence (P04798 whole entry): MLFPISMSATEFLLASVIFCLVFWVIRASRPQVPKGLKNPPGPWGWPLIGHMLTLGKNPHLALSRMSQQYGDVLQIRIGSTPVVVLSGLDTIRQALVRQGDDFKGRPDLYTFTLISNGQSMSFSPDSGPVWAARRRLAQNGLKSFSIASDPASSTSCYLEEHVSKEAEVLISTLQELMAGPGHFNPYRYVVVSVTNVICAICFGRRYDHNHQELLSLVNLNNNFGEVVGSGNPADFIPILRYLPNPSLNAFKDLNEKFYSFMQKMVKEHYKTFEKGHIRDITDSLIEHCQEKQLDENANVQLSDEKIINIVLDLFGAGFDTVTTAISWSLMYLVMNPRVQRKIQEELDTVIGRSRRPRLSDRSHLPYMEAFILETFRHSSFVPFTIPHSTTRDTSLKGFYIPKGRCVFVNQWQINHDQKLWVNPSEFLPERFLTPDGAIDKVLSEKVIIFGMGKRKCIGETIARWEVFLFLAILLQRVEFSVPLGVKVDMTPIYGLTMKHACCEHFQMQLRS
Method in brief: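 EROD fluorometric assay. Recombinant CYP1A1 microsomes (0.1 mg/mL) in 100 mM Tris-HCl pH 7.4 with 50 µM MgCl₂ and 100 µM 7-ethoxyresorufin, with compound at 1, 10 or 100 µM. Preincubated 5 min at 37 °C, started with 500 µM NADPH, run 15 min at 37 °C, stopped with ice-cold acetonitrile. Resorufin read at ex 530/em 585 nm against a standard curve; no-microsome and DMSO controls.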

pIC50	Structure (SMILES)
> 4.00	COc1ccc(-c2coc3ccc(F)cc3c2=O)cc1
> 4.00	COc1ccc(-c2coc3cc(F)ccc3c2=O)cc1OC
> 4.00	COc1ccc(-c2coc3ccc(F)cc3c2=O)cc1OC

system: MDA-MB-468; experiment: Antiproliferative activity against human MDA-MB-468 cell line; format: functional; method in brief: as §1

Structure (SMILES)	GI50 [µM]
COc1ccc(-c2coc3c(F)c(F)ccc3c2=O)cc1OC	21.6
Nc1ccc(-c2coc3cc(F)ccc3c2=O)cc1	6.4
COc1ccc(-c2coc3c(F)cccc3c2=O)cc1OC	41.9
COc1ccc(-c2coc3ccccc3c2=O)cc1OC	66.5
COc1cccc(-c2coc3ccccc3c2=O)c1	29
COc1ccc(-c2coc3cc(F)ccc3c2=O)cc1	9.9
Nc1ccc(-c2coc3ccccc3c2=O)cc1	6
COc1ccc(-c2coc3cc(F)ccc3c2=O)cc1OC	58.9
COc1ccc(-c2nc3cc(F)ccc3s2)cc1OC	< 0.0001
COc1ccc(-c2coc3cc(F)c(F)cc3c2=O)cc1OC	17.2

Further lines, results first:

GI50 [µM]	Structure (SMILES)
4.8	Nc1ccc(-c2coc3ccc(F)cc3c2=O)cc1
1.5	O=c1c(-c2ccc3c(c2)OCO3)coc2ccc(F)cc12
6.3	COc1ccc(-c2coc3c(F)cc(F)cc3c2=O)cc1OC
< 0.0001	Cc1cc(-c2nc3cc(F)ccc3s2)ccc1N
0.9	COc1ccc(-c2coc3ccc(F)cc3c2=O)cc1OC

system: MDA-MB-435; experiment: Antiproliferative activity against human MDA-MB-435 cell line expressing ARNT splice variant

Structure (SMILES)	GI50 [µM]
COc1ccc(-c2coc3cc(F)ccc3c2=O)cc1	> 30
COc1ccc(-c2coc3cc(F)c(F)cc3c2=O)cc1OC	> 30

Now from value to compound:

GI50 [µM]	Structure (SMILES)
> 30	COc1ccc(-c2coc3c(F)cc(F)cc3c2=O)cc1OC
> 30	COc1ccc(-c2coc3ccc(F)cc3c2=O)cc1OC

system: MCF7; experiment: Antiproliferative activity against human MCF7 cell line; format: functional; method in brief: as §1

Structure (SMILES)	GI50 [µM]
COc1ccc(-c2coc3c(F)c(F)ccc3c2=O)cc1OC	47.2
Nc1ccc(-c2coc3cc(F)ccc3c2=O)cc1	7.9
COc1ccc(-c2coc3c(F)cccc3c2=O)cc1OC	75.5
COc1ccc(-c2coc3ccccc3c2=O)cc1OC	88.1
COc1cccc(-c2coc3ccccc3c2=O)c1	> 100
COc1ccc(-c2coc3cc(F)ccc3c2=O)cc1	43.8
Nc1ccc(-c2coc3ccccc3c2=O)cc1	64.9
COc1ccc(-c2coc3cc(F)ccc3c2=O)cc1OC	90.6
COc1ccc(-c2nc3cc(F)ccc3s2)cc1OC	0.008
COc1ccc(-c2coc3cc(F)c(F)cc3c2=O)cc1OC	41.5

Continued, values first:

GI50 [µM]	Structure (SMILES)
8.8	Nc1ccc(-c2coc3ccc(F)cc3c2=O)cc1
60	O=c1c(-c2ccc3c(c2)OCO3)coc2ccc(F)cc12
46.7	COc1ccc(-c2coc3c(F)cc(F)cc3c2=O)cc1OC
< 0.0001	Cc1cc(-c2nc3cc(F)ccc3s2)ccc1N
93.1	COc1ccc(-c2coc3ccc(F)cc3c2=O)cc1OC

system: MDA-MB-468; experiment: Antiproliferative activity against human MDA-MB-468 cell line in presence of 10 nM TBDD; format: functional
Method in brief: (§2)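 MDA-MB-468 cells, 5 × 10³/well, allowed 24 h to adhere, then co-exposed 72 h to isoflavone (final 0.1 nM–100 µM, n = 8) plus TBDD at final 10 nM (n = 4). Viability measured by MTT (400 µg/mL, 4 h, 37 °C), formazan dissolved in DMSO/glycine pH 10.5, absorbance 550 nm.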

Structure (SMILES)	GI50 [µM]
COc1ccc(-c2coc3c(F)c(F)ccc3c2=O)cc1OC	< 1
COc1ccc(-c2coc3c(F)cccc3c2=O)cc1OC	< 1
COc1ccc(-c2coc3ccccc3c2=O)cc1OC	< 1
COc1cccc(-c2coc3ccccc3c2=O)c1	< 1
COc1ccc(-c2coc3cc(F)ccc3c2=O)cc1OC	< 1

The remaining lines, values ahead:

GI50 [µM]	Structure (SMILES)
2	O=c1c(-c2ccc3c(c2)OCO3)coc2ccc(F)cc12
< 1	COc1ccc(-c2coc3ccc(F)cc3c2=O)cc1OC

system: HCT-116; experiment: Antiproliferative activity against human HCT116 cell line; format: functional; method in brief: as §1

Structure (SMILES)	GI50 [µM]
COc1ccc(-c2coc3c(F)c(F)ccc3c2=O)cc1OC	26
Nc1ccc(-c2coc3cc(F)ccc3c2=O)cc1	7.2
COc1ccc(-c2coc3c(F)cccc3c2=O)cc1OC	67.8
COc1ccc(-c2coc3ccccc3c2=O)cc1OC	> 100
COc1cccc(-c2coc3ccccc3c2=O)c1	> 100
COc1ccc(-c2coc3cc(F)ccc3c2=O)cc1	8.5
Nc1ccc(-c2coc3ccccc3c2=O)cc1	17.3
COc1ccc(-c2coc3cc(F)ccc3c2=O)cc1OC	80.2
COc1ccc(-c2nc3cc(F)ccc3s2)cc1OC	5.4
COc1ccc(-c2coc3cc(F)c(F)cc3c2=O)cc1OC	39.7

Results, then the compound that gave them:

GI50 [µM]	Structure (SMILES)
8.5	Nc1ccc(-c2coc3ccc(F)cc3c2=O)cc1
8.1	COc1ccc(-c2coc3c(F)cc(F)cc3c2=O)cc1OC
16	Cc1cc(-c2nc3cc(F)ccc3s2)ccc1N
65.3	COc1ccc(-c2coc3ccc(F)cc3c2=O)cc1OC

system: MDA-MB-468; experiment: Cytotoxicity against human MDA-MB-468 cell line at 3 uM in presence of TBDD; format: functional, cell-based; method in brief: as §2

Structure (SMILES)	Activity
COc1ccc(-c2coc3c(F)cccc3c2=O)cc1OC	Active
COc1ccc(-c2coc3cc(F)ccc3c2=O)cc1OC	Active
